Experimental findings from ChEMBL document CHEMBL1139160 (Bioorg Med Chem Lett, 2007) are described below.

pIC50: −log10 of the molar value.

The term pIC50 denotes the IC50 on a negative log10 scale, so that one unit is a factor of ten. Read a low pIC50 as a high IC50.

Sequence of Dipeptidyl peptidase 4 (P14740 whole entry): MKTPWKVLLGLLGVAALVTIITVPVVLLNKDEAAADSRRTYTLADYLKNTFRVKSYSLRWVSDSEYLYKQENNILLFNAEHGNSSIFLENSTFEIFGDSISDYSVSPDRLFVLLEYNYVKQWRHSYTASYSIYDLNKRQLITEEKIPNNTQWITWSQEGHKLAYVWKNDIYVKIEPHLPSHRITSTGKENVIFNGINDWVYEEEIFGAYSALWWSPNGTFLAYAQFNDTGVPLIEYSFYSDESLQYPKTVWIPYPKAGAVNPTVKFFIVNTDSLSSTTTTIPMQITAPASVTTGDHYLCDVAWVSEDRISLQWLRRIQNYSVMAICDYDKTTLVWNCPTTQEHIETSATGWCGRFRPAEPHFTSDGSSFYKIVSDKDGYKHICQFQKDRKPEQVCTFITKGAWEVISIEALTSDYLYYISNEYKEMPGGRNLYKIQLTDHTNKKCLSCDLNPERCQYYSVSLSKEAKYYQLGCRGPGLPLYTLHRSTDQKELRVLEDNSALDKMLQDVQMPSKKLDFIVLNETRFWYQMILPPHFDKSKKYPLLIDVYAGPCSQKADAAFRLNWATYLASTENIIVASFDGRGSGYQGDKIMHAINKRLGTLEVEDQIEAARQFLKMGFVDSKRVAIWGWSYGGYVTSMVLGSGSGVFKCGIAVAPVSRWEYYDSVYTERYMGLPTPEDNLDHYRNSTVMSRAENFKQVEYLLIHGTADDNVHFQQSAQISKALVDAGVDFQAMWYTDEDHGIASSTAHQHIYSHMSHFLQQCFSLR

One assay concerns the target Dipeptidyl peptidase 4 (Rattus norvegicus, UniProt P14740). As to the kind of experiment: Inhibition of DPP4 in rat plasma by fluorescence assay. The assay is classed as cell-free.
Settings: not given
`COc1ccc(N2CCN([C@@H]3CN[C@H](C(=O)N4CCSC4)C3)CC2)cc1` showed a pIC50 of 7.77. Same read-out and setting: the result for `O=C([C@@H]1C[C@H](N2CCN(c3ccc(Cl)cc3)CC2)CN1)N1CCSC1` reads 7.99. The same measure, in the same setting: the value for `O=C([C@@H]1C[C@H](N2CCN(c3ccc(Br)cc3)CC2)CN1)N1CCSC1` was 8.05; that for `O=C([C@@H]1C[C@H](N2CCN(c3ccccc3)CC2)CN1)N1CCSC1` was 7.75; that for `O=C([C@@H]1C[C@H](N2CCN(c3ccc(C(F)(F)F)cc3)CC2)CN1)N1CCSC1` was 8.14. On the same count and under the same terms, the result for `N#Cc1ccc(N2CCN([C@@H]3CN[C@H](C(=O)N4CCSC4)C3)CC2)nc1` reads 8.72; that for `O=C([C@@H]1C[C@H](N2CCCCC2)CN1)N1CCSC1`, 7.13. For `O=C([C@@H]1C[C@H](N2CCN(c3cccc(Cl)c3)CC2)CN1)N1CCSC1`, the negative-log IC50 (pIC50) is 8.14. On the same count and under the same terms, the result for `N#Cc1ccc(N2CCN([C@@H]3CN[C@H](C(=O)N4CCSC4)C3)CC2)cc1` reads 8.33; that for `O=C([C@@H]1C[C@H](N2CCN(c3ccc(F)cc3)CC2)CN1)N1CCSC1`, 7.76; that for `N#Cc1ccnc(N2CCN([C@@H]3CN[C@H](C(=O)N4CCSC4)C3)CC2)c1`, 8.85.

Another assay deals with Rattus norvegicus. As to the kind of experiment: Inhibition of DPP4 in Wistar rat plasma at 10 umol/kg, po within 30 mins. Format: functional. Particulars: 0.5 h. A digest of the protocol: (§1)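 Male/female not stated; Wistar rats given single oral dose of 10 µmol/kg in 0.5% hydroxypropylmethyl-cellulose. Jugular vein blood (0.1 mL) taken pre-dose and 0.5, 1, 2, 3, 5, 7, 9 h; plasma diluted 10-fold in PBS with 0.003% Brij-35, DPP-IV activity read by Gly-Pro-MCA fluorescence (ex 360/em 465 nm); % change of baseline, means ± SEM, n = 3.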
Take `N#Cc1ccc(N2CCN([C@@H]3CN[C@H](C(=O)N4CCSC4)C3)CC2)cc1C#N`: the inhibition in vivo at 10 µmol/kg was found to be 95%. As to `O=C([C@@H]1C[C@H](N2CCN(c3ccc([N+](=O)[O-])cn3)CC2)CN1)N1CCSC1`, the inhibition in vivo at 10 µmol/kg turned out to be 95%.

The next assay concerns Rattus norvegicus. Nature of the assay: Inhibition of DPP4 in Wistar rat plasma at 10 umol/kg, po after 9 hrs. The assay is classed as functional. Particulars: read-out: Inhibition. In short, it runs like this: as §1
As to `N#Cc1ccc(N2CCN([C@@H]3CN[C@H](C(=O)N4CCSC4)C3)CC2)cc1C#N`, the inhibition in vivo at 10 µmol/kg is more than 60%. Same read-out and setting: the value for `O=C([C@@H]1C[C@H](N2CCN(c3ccc([N+](=O)[O-])cn3)CC2)CN1)N1CCSC1` was more than 60%.

For the next assay, the system named is Rattus norvegicus. As to the kind of experiment: Inhibition of DPP4 in Wistar rat plasma at 10 umol/kg, po.
Settings: not given
Format: functional. A digest of the protocol: as §1
Turning to `N#Cc1ccc(N[C@@H]2CN[C@H](C(=O)N3CCSC3)C2)nc1`, the inhibition in vivo at 10 µmol/kg came to 70%.
